Active and inactive are the calls of the source. The calls are words filed in the database; no cut-off is given here.
Assays:
PC-3 [1] = assay: Induction of apoptosis in human PC3 cells assessed as early apoptotic cells at 10 uM incubated for 24 hrs by annexin V-FITC and propidium iodide staining based flow cytometry analysis (reference value: 0.24 %); type: functional
Jurkat [2] = assay: Antiproliferative activity against human Jurkat cells assessed as reduction in cell viability at 10 uM incubated for 48 hrs by cell titer-glo assay; type: functional, cell-based
How it was run: (§1)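 Cells plated and treated 24 h later with 10 µM compound for 48 h; viable cells quantified by CellTiter-Glo ATP luminescence. Expressed as percentage of viable cells relative to untreated; mean ± SD of three independent experiments, each in triplicate.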

Homo sapiens [3] = organism: Homo sapiens; assay: Antiproliferative activity against human JMV2 cells assessed as reduction in cell viability at 10 uM incubated for 48 hrs by cell titer-glo assay; type: functional, cell-based; how it was run: as §1
Homo sapiens [4] = organism: Homo sapiens; assay: Antiproliferative activity against human UPN2 cells assessed as reduction in cell viability at 10 uM incubated for 48 hrs by cell titer-glo assay; type: functional, cell-based; how it was run: as §1
Homo sapiens [5] = organism: Homo sapiens; assay: Antiproliferative activity against human SKMG3 cells assessed as reduction in cell viability at 10 uM incubated for 48 hrs by cell titer-glo assay; type: functional, cell-based; how it was run: as §1
SW-620 = assay: Antiproliferative activity against human SW620 cells assessed as reduction in cell viability at 10 uM incubated for 48 hrs by cell titer-glo assay; type: functional, cell-based; how it was run: as §1
PC-3 [6] = assay: Induction of cell morphological changes in human PC3 cells assessed as loss of cell adherence at 10 uM incubated for 24 to 48 hrs by phase contrast microscopy; type: functional, cell-based
How it was run: (§2)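 LN229 and PC3 cells exposed to 10 µM compound for the indicated time-points, then imaged live by phase-contrast microscopy for morphology.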

PC-3 [7] = assay: Induction of cell morphological changes in human PC3 cells assessed as cell shrinkage at 10 uM incubated for 24 to 48 hrs by phase contrast microscopy; type: functional, cell-based; how it was run: as §2
Jurkat [8] = assay: Antiproliferative activity against human Jurkat cells assessed as reduction in cell viability incubated for 48 hrs by cell titer-glo assay; type: functional, cell-based
How it was run: (§3)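 Dose-response: cells plated, treated 24 h later for 48 h, then ATP measured by CellTiter-Glo luminescence. IC50 given as mean ± SD from three independent experiments, each in triplicate. Fibroblasts came from individuals. Cells were kept in RPMI or DMEM with 10% heat-inactivated FBS and penicillin/streptomycin at 37 °C, 5% CO2.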

Granta-519 = assay: Antiproliferative activity against human GRANTA-519 cells assessed as reduction in cell viability incubated for 48 hrs by cell titer-glo assay; type: functional, cell-based; conditions: Granta-519, 48 h; how it was run: as §3
PC-3 [9] = assay: Antiproliferative activity against human PC3 cells assessed as reduction in cell viability incubated for 48 hrs by cell titer-glo assay; type: functional, cell-based; conditions: PC-3, 48 h; how it was run: as §3
MCF7 = assay: Antiproliferative activity against human MCF7 cells assessed as reduction in cell viability incubated for 48 hrs by cell titer-glo assay; type: functional, cell-based; conditions: MCF7, 48 h; how it was run: as §3
Fibroblast = assay: Cytotoxicity against human Fibroblast assessed as reduction in cell viability incubated for 48 hrs by cell titer-glo assay; type: cell-based; how it was run: as §3
Jurkat [10] = assay: Cell cycle arrest in human Jurkat cells assessed as increase in cell accumulation at G0/G1 phase at 10 uM incubated for 24 hrs by propidium iodide staining based flow cytometry analysis; type: functional
LN-229 [11] = assay: Cell cycle arrest in human LN229 cells assessed as cell accumulation at G2/M phase at 10 uM incubated for 48 hrs by propidium iodide staining based flow cytometry analysis relative to control; type: functional
PC-3 [12] = assay: Cell cycle arrest in human PC3 cells assessed as cell accumulation at G1 phase at 10 uM incubated for 48 hrs by propidium iodide staining based flow cytometry analysis relative to control; type: functional
PC-3 [13] = assay: Induction of cellular senescence in human PC3 cells assessed as flattened cells at 10 uM incubated for 24 hrs by phase contrast microscopy; type: functional, cell-based
How it was run: (§4)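 LN229 and PC3 cells, 12×10^4 per well in 6-well plates, treated with 10 µM compound for 24 h. Senescence-associated β-gal staining: fixed in 2% formaldehyde/0.2% glutaraldehyde for 10 min at RT, stained with 1 mg/mL X-gal at 37 °C for 24 h without CO2. Blue cells counted in at least 10 fields at 10x and given as percent of total; four independent experiments. Morphology viewed by phase contrast at ×100.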

PC-3 [14] = assay: Induction of cellular senescence in human PC3 cells assessed as larger volume of cell at 10 uM incubated for 24 hrs by phase contrast microscopy; type: functional, cell-based; how it was run: as §4
Homo sapiens [15] = organism: Homo sapiens; assay: Induction of apoptosis in human SP53 cells assessed as increase in caspase-3/7 activation at 10 uM incubated for 48 hrs by luminometric caspase-glo 3/7 assay; type: functional, cell-based
How it was run: (§5)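 Cells in RPMI or DMEM with 10% heat-inactivated FBS and penicillin/streptomycin, 37 °C, 5% CO2, treated with 10 µM compound for 48 h. Caspase-3 and caspase-7 activity read by luminescent Caspase-Glo 3/7 assay, reported as fold induction over untreated cells; mean ± SD of three independent experiments, each in triplicate.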

Z-138 = assay: Induction of apoptosis in human Z138 cells assessed as increase in caspase-3/7 activation at 10 uM incubated for 48 hrs by luminometric caspase-glo 3/7 assay; type: functional, cell-based; how it was run: as §5
PC-3 [16] = assay: Induction of apoptosis in human PC3 cells assessed as early apoptotic cells at 10 uM incubated for 72 hrs by annexin V-FITC and propidium iodide staining based flow cytometry analysis (reference value: 0.24 %); type: functional
LN-229 [17] = assay: Inhibition of colony formation in human LN229 cells at 10 uM incubated for 4 hrs by crystal violet staining based colony counting method; type: functional, cell-based
How it was run: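 LN229 and PC3 cells treated for 4 h with compound (10 µM) or with etoposide (30 µM positive control), washed, trypsinized and replated at 3000 cells per 60-mm plate. Colonies grown 7–10 days, fixed and stained with 0.5% crystal violet in 70% ethanol, and counted. Reported as percent of control; four independent experiments, each in duplicate.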

LN-229 [18] = assay: Antiproliferative activity against human LN229 cells assessed as reduction in cell viability at 10 uM incubated for 48 hrs in presence of Cu2+ ion by MTT assay; type: functional, cell-based
How it was run: (§6)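 LN229 and PC3 cells plated, then 24 h later given 10 µM compound with or without 15 µM ZnCl2, CuCl2, FeCl2 or FeCl3 for 48 h. Medium replaced, MTT (12 mM solution) added for 4 h, formazan dissolved in DMSO, absorbance read at 540 nm. Percent viable versus untreated; mean ± SD of three experiments in triplicate.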

PC-3 [19] = assay: Antiproliferative activity against human PC3 cells assessed as reduction in cell viability at 10 uM incubated for 48 hrs in presence of Cu2+ ion by MTT assay; type: functional, cell-based; how it was run: as §6
PC-3 [20] = assay: Antiproliferative activity against human PC3 cells assessed as reduction in cell viability at 10 uM incubated for 48 hrs in presence of Fe2+ ion by MTT assay; type: functional, cell-based; how it was run: as §6
PC-3 [21] = assay: Antiproliferative activity against human PC3 cells assessed as reduction in cell viability at 10 uM incubated for 48 hrs in presence of Fe3+ ion by MTT assay; type: functional, cell-based; how it was run: as §6
LN-229 [22] = assay: Induction of apoptosis in human LN229 cells at 10 uM incubated for 24 to 48 hrs by annexin V-FITC and propidium iodide staining based flow cytometric analysis; type: functional, cell-based
[23] = Metal chelating activity assessed as Zn2+-compound complex formation at physiological pH 7.4 by quantum mechanical studies
How it was run: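 Zn2+ complexes modelled by DFT, B3LYP, gas phase. Basis set def2-SV(P), with MDF10 Stuttgart-Dresden effective core potential for Zn and Grimme dispersion correction. Vibrational frequencies and zero-point correction computed for each minimum.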

For `CN(CCNCc1ccccn1)CCNCc1ccccn1`, the Activity (PC-3 [1]) was 0.8%, the Activity (Jurkat [2]) was “Active” and the Activity (Homo sapiens [3]) was “Active”. For the same molecule, the Activity (Homo sapiens [4]) was “Active”, the Activity (Homo sapiens [5]) was “Active” and the Activity (SW-620) was “Active”. The Activity (PC-3 [6]) was “Active”, the Activity (PC-3 [7]) was “Active” and the IC50 (Jurkat [8]) was 1.99 µM. It also gave an IC50 (Granta-519) of 2.09 µM, an IC50 (PC-3 [9]) of 11.2 µM and an IC50 (MCF7) of 3.13 µM. The IC50 (Fibroblast) was 20.5 µM, the Activity (Jurkat [10]) was “Active” and the Activity (LN-229 [11]) was 20.2%. For the same molecule, the Activity (PC-3 [12]) was 57.2%, the Activity (PC-3 [13]) was “Active” and the Activity (PC-3 [14]) was “Active”. For the same molecule, the Activity (Homo sapiens [15]) was “Active”, the Activity (Z-138) was “Active” and the Activity (PC-3 [16]) was 14.27%. The inhibition (LN-229 [17]) was “inactive”, the Activity (LN-229 [18]) was “inactive” and the Activity (PC-3 [19]) was “inactive”. For the same molecule, the Activity (PC-3 [20]) was “Active”, the Activity (PC-3 [21]) was “Active” and the Activity (LN-229 [22]) was “Active”. For the same molecule, the Activity [23] was > 99%.
For `c1ccc(CNCCN(CCNCc2ccccn2)Cc2ccc3ccccc3c2)nc1`, the Activity (PC-3 [1]) was 0.63%, the Activity (Jurkat [2]) was “Active” and the Activity (Homo sapiens [3]) was “Active”. The Activity (Homo sapiens [4]) was “Active”, the Activity (Homo sapiens [5]) was “Active” and the Activity (SW-620) was “Active”. For the same molecule, the Activity (PC-3 [6]) was “Active”, the Activity (PC-3 [7]) was “Active” and the IC50 (Jurkat [8]) was 3.17 µM. The IC50 (Granta-519) was 4.34 µM, the IC50 (PC-3 [9]) was 11 µM and the IC50 (MCF7) was 3.19 µM. The IC50 (Fibroblast) was 29.7 µM, the Activity (Jurkat [10]) was “Active” and the Activity (LN-229 [11]) was 14.4%. The Activity (PC-3 [12]) was 73.4%, the Activity (PC-3 [13]) was “Active” and the Activity (PC-3 [14]) was “Active”. The Activity (Homo sapiens [15]) was “Active”, the Activity (Z-138) was “Active” and the Activity (PC-3 [16]) was 14.7%. The inhibition (LN-229 [17]) was “inactive”, the Activity (LN-229 [18]) was “inactive” and the Activity (PC-3 [19]) was “inactive”. The Activity (PC-3 [20]) was “Active”, the Activity (PC-3 [21]) was “Active” and the Activity (LN-229 [22]) was “Active”. For the same molecule, the Activity [23] was > 99%.
